# ChEMBL document CHEMBL1125029, “Chemical and biochemical studies of 2-propynylpyrrolidine derivatives. Restricted-rotation analogues of N-methyl-N-(1-methyl-4-pyrrolidino-2-butynyl)acetamide (BM-5)” (J Med Chem, 1990)
# Assays:
# [1] = target: Muscarinic acetylcholine receptor; assay: (§1) Binding activity against Muscarinic acetylcholine receptor in rat cortex, using [3H]QNB as a radioligand.; format: tissue-based
# How it was run: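 Radioligand 250 pM (30.0 Ci/mmol). Competitor at final 10^-12 to 10^-3 M. 10 μM atropine defines nonspecific binding. Filtration on PEI-soaked GF/B filters, scintillation counting. Apparent Ki from one-site competitive nonlinear fit.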
# [2] = target: Muscarinic receptor M1 and M2 (Rattus norvegicus) (UniProt P08482+P10980); assay: The agonist ratio as the ratio of Ki against [3H]QNB to that of [3H]-CD; format: functional
# [3] = target: Muscarinic acetylcholine receptor; assay: Binding activity to the muscarinic acetylcholine receptor in rat cortex, assayed using [3H]CD as a radioligand.; format: tissue-based
# How it was run: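 Male Wistar rat cerebral cortex homogenate in 10 mM Na/K phosphate pH 7.4, diluted 1:300 (wet wt/v), ~0.75 mg protein per 2.0 mL. 1 nM radioligand (55.5 Ci/mmol), prepared fresh in buffer. Competitor 10^-12 to 10^-3 M. Nonspecific binding with 10 μM atropine. Rapid filtration on PEI-treated filters, scintillation counting. Apparent Ki by one-site competitive nonlinear regression.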
# [4] = target: Muscarinic acetylcholine receptor; assay: Binding activity to the muscarinic acetylcholine receptor in rat cortex, assayed using [3H]PZ as a radioligand.; format: tissue-based
# How it was run: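 Rat (male Wistar, 200-250 g) cortex homogenized in ice-cold Na/K phosphate buffer pH 7.4, diluted 1:400, ~0.55 mg protein per 2.0 mL. 0.1 nM radioligand (84.1 Ci/mmol), made fresh just before use. Unlabeled competitor at final 10^-12 to 10^-3 M. 10 μM atropine for nonspecific. Filtered, counted by liquid scintillation. One-site competitive fit gives apparent Ki.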
# [5] = target: Muscarinic acetylcholine receptor; assay: Binding activity to muscarinic acetylcholine receptor in rat heart, assayed using [3H]QNB as a radioligand in the presence of Gpp(NH)p.
# How it was run: (§2)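 Male Wistar rat heart ventricles flushed, minced, Polytron-homogenized in 10 mM Na/K phosphate pH 7.4, spun 48000 g 15 min 4 °C, resuspended, gauze-filtered, diluted 1:750, 0.15-0.2 mg protein/2.0 mL. 10 μM Gpp(NH)p added to homogenate for line 3. Competitor 10^-12 to 10^-3 M. 10 μM atropine nonspecific. Filtration, scintillation counting. Ki from one-site fit.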
# [6] = target: Muscarinic acetylcholine receptor; assay: Binding activity to muscarinic acetylcholine receptor in rat heart, assayed using [3H]-QNB as a radioligand.; how it was run: as §2
# [7] = target: T1, Muscarinic acetylcholine receptor M1 (Rattus norvegicus) (UniProt P08482); assay: Muscarinic 1 receptor agonistic activity as the selectivity ratio of Ki against [3H]-QNB to that of [3H]PZ; format: functional
# T1 sequence (whole entry): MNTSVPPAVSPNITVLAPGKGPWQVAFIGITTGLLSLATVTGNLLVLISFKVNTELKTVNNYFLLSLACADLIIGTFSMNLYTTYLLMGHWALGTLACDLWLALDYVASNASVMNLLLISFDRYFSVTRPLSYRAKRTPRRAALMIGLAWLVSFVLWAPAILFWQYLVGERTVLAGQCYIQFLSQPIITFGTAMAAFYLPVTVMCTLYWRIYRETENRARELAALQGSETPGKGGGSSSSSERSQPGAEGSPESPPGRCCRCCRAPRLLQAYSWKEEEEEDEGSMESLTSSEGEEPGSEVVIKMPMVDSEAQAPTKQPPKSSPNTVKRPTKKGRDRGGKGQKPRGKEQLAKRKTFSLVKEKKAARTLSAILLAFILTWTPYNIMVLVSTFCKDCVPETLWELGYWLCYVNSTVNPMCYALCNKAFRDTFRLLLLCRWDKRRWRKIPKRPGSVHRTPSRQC
# [8] = target: T1, Muscarinic acetylcholine receptor M1 (Rattus norvegicus); assay: Muscarinic 1 receptor agonistic activity as the selectivity ratio of Ki against [3H]-QNB+ Gpp(NH)p to that of [3H]PZ; format: functional
# [9] = target: T2, Muscarinic acetylcholine receptor M2 (Rattus norvegicus) (UniProt P10980); assay: Muscarinic 2 receptor agonistic activity was determined as the selectivity ratio of Ki against [3H]QNB+ Gpp(NH)p to that of [3H]QNB; format: functional
# T2 sequence (whole entry): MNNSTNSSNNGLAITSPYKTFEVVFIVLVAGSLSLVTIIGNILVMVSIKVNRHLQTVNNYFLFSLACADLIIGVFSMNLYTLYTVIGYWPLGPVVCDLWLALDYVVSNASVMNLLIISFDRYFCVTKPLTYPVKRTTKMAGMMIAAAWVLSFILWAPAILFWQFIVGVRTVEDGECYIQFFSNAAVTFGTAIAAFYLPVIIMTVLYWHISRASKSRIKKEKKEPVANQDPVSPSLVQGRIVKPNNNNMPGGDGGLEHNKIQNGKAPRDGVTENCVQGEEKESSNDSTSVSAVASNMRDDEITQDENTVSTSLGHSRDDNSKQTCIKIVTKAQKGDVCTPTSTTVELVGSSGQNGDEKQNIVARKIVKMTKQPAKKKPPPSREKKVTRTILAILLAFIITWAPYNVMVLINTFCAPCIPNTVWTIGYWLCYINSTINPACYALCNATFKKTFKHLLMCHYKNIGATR
# [10] = target: Muscarinic acetylcholine receptor; assay: as §1; format: tissue-based; remark: listed apart in the source
# How it was run: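 Competitor at final 10^-12 to 10^-3 M. 10 μM atropine defines nonspecific binding. Filtration on PEI-soaked GF/B filters, scintillation counting. Apparent Ki from one-site competitive nonlinear fit.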
SMILES,Ki [1] [µM],Ratio [2],Ki [3] [µM],Ki [4] [µM],Ki [5] [µM],Ki [6] [µM],Ratio [7],Ratio [8],Ratio [9],Ki [10] [µM]
CN(C)CC#C[C@@H]1CCCN1.Cl.Cl,8.5,0.2,37.35,13.2,19.1,20,1.5,1.4,1,
CC(=O)N1CCC[C@@H]1C#CCN1CCCC1.Cl,,1,0.45,0.17,1.63,0.61,3.6,9.6,2.7,0.43
O=CN1CCC[C@H]1C#CCN1CCCC1,4.59,1,4.88,1.23,77,7.62,6.2,62,10,
CS(=O)(=O)N1CCC[C@@H]1C#CCN1CCCC1.Cl,,1,1.98,4.11,13.4,5.91,1.4,3.3,2.3,1.92
C(#C[C@@H]1CCCN1)CN1CCCC1.Cl.Cl,2.8,0.5,5.67,2.22,2.08,1.55,0.7,0.9,1.3,
CN(C)CC#C[C@@H]1CCCN1C(=O)OC(C)(C)C,,3.5,3.3,9.04,14.1,13.4,1.5,1.6,1.1,11.4
CN(C)CC#C[C@H]1CCCN1.Cl.Cl,,0.5,37.08,25.2,29.3,28.5,1.1,1.2,1,18.7
C(#C[C@H]1CCCN1)CN1CCCC1.Cl.Cl,,2.5,1.28,6.5,19.6,12.9,2,3,1.5,3.22
Cl.O=C(N1CCC[C@H]1C#CCN1CCCC1)C(F)(F)F,,1.6,2.22,3.1,8.86,6.4,2.1,2.9,1.4,3.45
CS(=O)(=O)N1CCC[C@H]1C#CCN1CCCC1.Cl,,0.8,3.92,6.05,15.1,9.19,1.5,2.5,1.6,3.02
CC(C)(C)OC(=O)N1CCC[C@@H]1C#CCN1CCCC1,,3,0.22,0.42,1.96,1.32,3.1,4.7,1.5,0.66
COC(=O)N1CCC[C@@H]1C#CCN1CCCC1,,1.5,0.53,1.59,5.06,2.94,1.8,3.2,1.7,0.81
CC(=O)N1CCC[C@H]1C#CC[N+](C)(C)C,20.9,5,4.15,13.9,47.1,16.4,1.2,3.4,2.9,
CN(C)CC#C[C@H]1CCCN1C(=O)OC(C)(C)C,,12.8,0.25,5.6,19.6,5.16,0.9,3.5,3.8,3.2
COC(=O)N1CCC[C@H]1C#CCN1CCCC1,,0.4,1.44,1.48,5.75,4.42,3,3.9,1.3,0.62
O=CN1CCC[C@@H]1C#CCN1CCCC1,,0.7,3.35,1.18,3.12,3.26,2.7,2.5,1,2.39
O=C1CCCN1CC#CCN1CCCC1 [OXOTREMORINE],,120,0.0005,0.14,0.14,0.004,0.03,1,35,0.06
CCOC(=O)N1CCC[C@@H]1C#CCN1CCCC1,,2.3,0.51,0.19,1.04,0.94,4.9,5.5,1.1,1.16
CCOC(=O)N1CCC[C@H]1C#CCN1CCCC1,,0.5,0.61,0.1,1,0.85,8.5,10,1.2,0.31
CC(C)(C)OC(=O)N1CCC[C@H]1C#CCN1CCCC1,,3,0.33,0.07,0.9,0.13,1.9,13,6.9,0.98
Cl.O=C(N1CCC[C@@H]1C#CCN1CCCC1)C(F)(F)F,,0.8,0.44,0.14,1.07,1.23,8.8,7.6,0.9,0.36
CC(=O)N1CCC[C@@H]1C#CC[N+](C)(C)C,,20.3,0.11,1.63,5.47,2.07,1.3,3.4,2.6,2.23
CC(=O)N1CCC[C@@H]1C#CCN(C)C,,8.4,1.65,5.25,42.4,11.8,2.2,8.1,3.6,13.8
